Results: ChEMBL document CHEMBL4765491, “Discovery of Potent and Selective Methylenephosphonic Acid CD73 Inhibitors” (J Med Chem, 2021)
pIC50: −log10 of the molar value.

What was measured:
[1] = biological target: T1, 5'-nucleotidase (Homo sapiens, UniProt P21589); experiment: Inhibition of CD73 in human SK-OV-3 cells incubated for 60 mins before addition of AMP and further incubated for 60 mins by colorimetric assay; format: cell-based
[2] = biological target: T1, 5'-nucleotidase; experiment: Inhibition of human CD73 expressed in CHO cells incubated for 60 mins before addition of AMP and further incubated for 60 mins by colorimetric assay; format: cell-based
How it was run: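 Thawed stable CD73-CHO cells in HEPES pH 7.4 saline buffer with 0.1% glucose, 1500 cells/well. Preincubated 60 min at 37 °C with 16-point 1:3 compound dilutions (final 100–0 or 0.1–0 μM; 10 or 2% DMSO). 25 μM AMP then added, 60 min at 37 °C/5% CO2. Supernatant phosphate measured with PiColorLock Gold. Activity normalized to DMSO and no-cell wells. IC50 from a four-parameter fit.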

[3] = biological target: T1, 5'-nucleotidase; experiment: Inhibition of soluble human CD73 incubated for 60 mins before addition of AMP and further incubated for 60 mins by colorimetric assay
[4] = biological target: Adenosine receptor A2a (Homo sapiens, UniProt P29274); experiment: Inhibition of A2AR (unknown origin) expressed in CHO cells assessed as reduction in NECA-stimulated cellular cAMP levels incubated for 90 mins by FRET assay; format: functional, cell-based
How it was run: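 Tetracycline-induced CHO cells stably expressing ADORA2A, 2000 cells/well, preincubated with 20-point 1:2 compound dilutions (final 10–0 μM). Stimulated with 30 nM NECA, 30 min at 37 °C. Quenched with ULight-anti-cAMP in lysis buffer, then Eu-cAMP tracer added, 60 min at 37 °C. Inhibition read as change in cellular cAMP.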

[5] = biological target: T2, Ectonucleoside triphosphate diphosphohydrolase 2 (Homo sapiens, UniProt Q9Y5L3); experiment: Inhibition of human NTPDase-2 expressed in CHO-K1 cells in presence of DNA/LTX mixture; format: cell-based
T2 sequence (Q9Y5L3 whole entry): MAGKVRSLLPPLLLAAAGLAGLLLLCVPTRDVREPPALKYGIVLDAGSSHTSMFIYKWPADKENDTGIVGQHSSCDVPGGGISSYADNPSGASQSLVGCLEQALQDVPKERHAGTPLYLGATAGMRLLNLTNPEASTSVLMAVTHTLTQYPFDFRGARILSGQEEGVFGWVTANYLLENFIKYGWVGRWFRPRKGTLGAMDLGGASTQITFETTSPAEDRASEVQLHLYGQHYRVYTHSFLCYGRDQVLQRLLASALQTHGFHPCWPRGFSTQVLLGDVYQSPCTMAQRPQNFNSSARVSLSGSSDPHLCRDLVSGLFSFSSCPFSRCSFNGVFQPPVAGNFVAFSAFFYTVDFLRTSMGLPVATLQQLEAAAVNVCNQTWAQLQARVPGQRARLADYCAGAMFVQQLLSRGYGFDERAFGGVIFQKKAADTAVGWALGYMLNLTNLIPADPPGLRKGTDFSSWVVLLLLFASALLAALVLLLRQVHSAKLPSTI
How it was run: (§1)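 CHO-K1 cells transfected overnight (Lipofectamine LTX) with NTPDase2, 3 or 8 plasmid, then harvested into HEPES pH 7.4 buffer. 10,000 cells/well, 2% DMSO, 16-point 1:3 compound dilutions (final 10–0 μM), 1 h preincubation at 37 °C. ATP added at 25 (NTPDase2), 15 (NTPDase3) or 30 μM (NTPDase8), 50 min at 37 °C. Phosphate read with PiColorLock Gold at 620 nm.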

[6] = biological target: T3, Ectonucleoside triphosphate diphosphohydrolase 3 (Homo sapiens, UniProt O75355); experiment: Inhibition of human NTPDase-3 expressed in CHO-K1 cells in presence of DNA/LTX mixture; format: cell-based; how it was run: as §1
T3 sequence (O75355 whole entry): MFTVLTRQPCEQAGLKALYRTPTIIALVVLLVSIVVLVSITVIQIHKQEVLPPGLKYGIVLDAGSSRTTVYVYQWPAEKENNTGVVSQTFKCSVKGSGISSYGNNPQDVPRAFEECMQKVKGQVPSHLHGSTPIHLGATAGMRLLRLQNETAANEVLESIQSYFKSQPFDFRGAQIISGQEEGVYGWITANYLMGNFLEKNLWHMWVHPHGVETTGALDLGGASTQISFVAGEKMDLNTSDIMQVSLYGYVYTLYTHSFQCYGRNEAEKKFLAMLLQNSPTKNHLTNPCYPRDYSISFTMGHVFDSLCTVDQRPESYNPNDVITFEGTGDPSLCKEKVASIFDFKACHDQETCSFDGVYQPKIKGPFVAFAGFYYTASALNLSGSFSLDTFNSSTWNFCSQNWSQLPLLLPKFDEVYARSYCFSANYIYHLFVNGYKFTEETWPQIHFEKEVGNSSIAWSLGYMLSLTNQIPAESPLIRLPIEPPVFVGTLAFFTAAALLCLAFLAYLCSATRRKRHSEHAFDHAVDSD

[7] = biological target: T4, Ectonucleoside triphosphate diphosphohydrolase 8 (Homo sapiens, UniProt Q5MY95); experiment: Inhibition of human NTPDase-8 expressed in CHO-K1 cells in presence of DNA/LTX mixture; format: cell-based; how it was run: as §1
T4 sequence (Q5MY95 whole entry): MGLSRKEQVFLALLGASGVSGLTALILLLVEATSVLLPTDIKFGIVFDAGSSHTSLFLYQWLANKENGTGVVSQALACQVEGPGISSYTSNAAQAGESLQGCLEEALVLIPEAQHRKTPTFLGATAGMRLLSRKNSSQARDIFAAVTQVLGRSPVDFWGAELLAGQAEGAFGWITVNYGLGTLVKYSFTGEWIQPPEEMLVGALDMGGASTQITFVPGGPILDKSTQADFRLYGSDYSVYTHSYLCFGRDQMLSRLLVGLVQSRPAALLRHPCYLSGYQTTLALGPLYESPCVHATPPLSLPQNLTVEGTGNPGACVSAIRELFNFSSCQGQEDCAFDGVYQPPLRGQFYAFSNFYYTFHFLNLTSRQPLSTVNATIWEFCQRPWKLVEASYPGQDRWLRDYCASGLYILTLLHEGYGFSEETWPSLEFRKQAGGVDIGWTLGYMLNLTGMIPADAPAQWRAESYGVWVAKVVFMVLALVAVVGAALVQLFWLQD

[8] = Stability in mouse hepatocytes; format: ADME, cell-based, Hepatocyte
[9] = Clearance in Sprague-Dawley rat at 0.25 to 0.5 mg/kg, iv measured up to 24 hrs by LC-MS/MS analysis; format: ADME, organism-based; details: in vivo, dose 0.25-0.5 mg/kg
How it was run: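 Male SD rats (0.27–0.30 kg), acclimated. Single IV bolus via femoral vein at 0.25 or 0.5 mg/kg in 31.6% DMA/36.8% ethanol/31.6% PEG. Jugular blood at predose, 5, 15, 30 min, 1, 2, 4, 6, 8, 24 h, collected into K2-EDTA; plasma spun at 4 °C, stored −80 °C until analysis.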

T1 sequence (P21589 whole entry): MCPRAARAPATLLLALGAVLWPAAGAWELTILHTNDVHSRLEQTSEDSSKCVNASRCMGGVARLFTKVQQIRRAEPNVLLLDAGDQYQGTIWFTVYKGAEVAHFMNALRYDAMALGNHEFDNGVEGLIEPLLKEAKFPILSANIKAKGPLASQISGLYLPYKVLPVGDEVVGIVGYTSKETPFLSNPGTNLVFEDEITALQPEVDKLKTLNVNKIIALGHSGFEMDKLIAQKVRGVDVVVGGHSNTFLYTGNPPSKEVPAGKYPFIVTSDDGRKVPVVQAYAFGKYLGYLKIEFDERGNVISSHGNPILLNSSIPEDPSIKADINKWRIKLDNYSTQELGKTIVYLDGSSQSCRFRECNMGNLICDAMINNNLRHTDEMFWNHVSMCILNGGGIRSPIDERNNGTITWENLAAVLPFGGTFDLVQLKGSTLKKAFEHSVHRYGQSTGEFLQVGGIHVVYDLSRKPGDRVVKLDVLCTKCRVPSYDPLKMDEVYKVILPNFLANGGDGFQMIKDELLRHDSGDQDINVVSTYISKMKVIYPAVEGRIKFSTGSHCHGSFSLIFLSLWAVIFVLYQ
Adenosine receptor A2a, sequence (P29274 whole entry): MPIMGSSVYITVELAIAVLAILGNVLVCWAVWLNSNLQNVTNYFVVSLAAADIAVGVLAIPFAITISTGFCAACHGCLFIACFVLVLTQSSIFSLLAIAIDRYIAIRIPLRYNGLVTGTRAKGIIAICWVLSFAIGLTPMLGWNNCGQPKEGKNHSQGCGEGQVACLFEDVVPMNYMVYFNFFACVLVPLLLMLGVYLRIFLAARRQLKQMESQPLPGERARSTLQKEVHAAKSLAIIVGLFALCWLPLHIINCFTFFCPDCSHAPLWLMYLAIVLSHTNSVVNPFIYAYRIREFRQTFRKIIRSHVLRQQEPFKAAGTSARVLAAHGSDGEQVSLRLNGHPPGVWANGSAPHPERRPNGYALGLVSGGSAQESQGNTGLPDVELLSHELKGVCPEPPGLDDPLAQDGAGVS

With O=P(O)(O)COC[C@H]1O[C@@H](n2ncc3c(NC4CCCC4)nc(Cl)nc32)[C@H](O)[C@@H]1O the pIC50 [1] was 9.26, the pIC50 [2] was 8.59 and the pIC50 [3] was 9.07. The pIC50 [4] was less than 5.00, the pIC50 [5] was less than 5.00 and the pIC50 [6] was less than 5.00. The pIC50 [7] was less than 5.00, the Stabilty [8] was “Stable” and the clearance [9] was 2.17 mL/min/kg.
